# pIC50: −log10 of the molar value.
# How the values were obtained:
# Cytochrome P450 1B1 [1] = target: T1, Cytochrome P450 1B1 (Homo sapiens, UniProt Q16678); assay: Inhibition of human liver CYP1B1 expressed in Saccharomyces cerevisiae YY7 microsomal membranes using 7-ethoxyresorufin as substrate after 10 mins by fluorescence assay
# T1 sequence (Q16678 whole entry): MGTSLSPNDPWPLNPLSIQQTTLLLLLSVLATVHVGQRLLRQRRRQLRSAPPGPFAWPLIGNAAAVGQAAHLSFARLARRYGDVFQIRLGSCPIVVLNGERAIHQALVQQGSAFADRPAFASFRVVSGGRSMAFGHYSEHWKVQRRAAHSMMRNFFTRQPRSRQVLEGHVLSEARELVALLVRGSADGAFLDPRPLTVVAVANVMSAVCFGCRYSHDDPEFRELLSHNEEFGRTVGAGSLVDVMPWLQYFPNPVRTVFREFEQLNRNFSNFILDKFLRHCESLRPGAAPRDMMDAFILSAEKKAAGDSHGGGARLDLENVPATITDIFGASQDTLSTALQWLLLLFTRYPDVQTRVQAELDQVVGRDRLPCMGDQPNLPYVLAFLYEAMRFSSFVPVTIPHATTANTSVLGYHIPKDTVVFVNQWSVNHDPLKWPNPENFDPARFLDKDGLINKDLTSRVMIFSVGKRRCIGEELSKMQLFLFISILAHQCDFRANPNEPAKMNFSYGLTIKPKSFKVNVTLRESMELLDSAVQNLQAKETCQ
# Outline: (§1)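 Yeast microsomes (YY7 strain carrying human reductase) held 0.5 pmol CYP with an NADP+/glucose-6-phosphate/G6PDH regenerating system in KPi. Fluorogenic substrate per isoform: 7-ER, CEC, EOMCC or DBF. Six serial 1:20 dilutions were tested, DMSO ≤0.5%. Reactions ran 10 min at 37 °C and were stopped with Tris-acetonitrile. Endpoint fluorescence (530/590 nm for resorufin) was fitted by 4-parameter sigmoid. Triplicate, ≥3 experiments.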
# Cytochrome P450 1A1 = target: T2, Cytochrome P450 1A1 (Homo sapiens, UniProt P04798); assay: Inhibition of human liver CYP1A1 expressed in Saccharomyces cerevisiae YY7 microsomal membranes using 7-ethoxyresorufin as substrate after 10 mins by fluorescence assay; format: ADME, Microsomal Membrane; outline: as §1
# T2 sequence (P04798 whole entry): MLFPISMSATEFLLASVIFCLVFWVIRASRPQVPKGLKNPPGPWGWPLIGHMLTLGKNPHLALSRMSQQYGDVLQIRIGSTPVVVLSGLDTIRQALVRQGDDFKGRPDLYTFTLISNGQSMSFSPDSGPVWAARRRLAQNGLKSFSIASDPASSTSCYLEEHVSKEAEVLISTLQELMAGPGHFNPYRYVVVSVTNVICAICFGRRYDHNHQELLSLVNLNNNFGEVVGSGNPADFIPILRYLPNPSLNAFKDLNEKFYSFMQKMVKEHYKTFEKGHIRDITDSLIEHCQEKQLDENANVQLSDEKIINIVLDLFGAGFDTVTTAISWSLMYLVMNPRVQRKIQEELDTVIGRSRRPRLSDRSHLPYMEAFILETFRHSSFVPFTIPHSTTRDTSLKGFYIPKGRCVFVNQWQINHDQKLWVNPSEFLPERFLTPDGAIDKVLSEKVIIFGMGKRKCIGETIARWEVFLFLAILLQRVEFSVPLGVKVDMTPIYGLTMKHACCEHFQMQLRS
# Cytochrome P450 1A2 = target: T3, Cytochrome P450 1A2 (Homo sapiens, UniProt P05177); assay: Inhibition of human liver CYP1A2 expressed in Saccharomyces cerevisiae YY7 microsomal membranes using CEC as substrate after 10 mins by fluorescence assay; format: ADME, Microsomal Membrane; outline: as §1
# T3 sequence (P05177 whole entry): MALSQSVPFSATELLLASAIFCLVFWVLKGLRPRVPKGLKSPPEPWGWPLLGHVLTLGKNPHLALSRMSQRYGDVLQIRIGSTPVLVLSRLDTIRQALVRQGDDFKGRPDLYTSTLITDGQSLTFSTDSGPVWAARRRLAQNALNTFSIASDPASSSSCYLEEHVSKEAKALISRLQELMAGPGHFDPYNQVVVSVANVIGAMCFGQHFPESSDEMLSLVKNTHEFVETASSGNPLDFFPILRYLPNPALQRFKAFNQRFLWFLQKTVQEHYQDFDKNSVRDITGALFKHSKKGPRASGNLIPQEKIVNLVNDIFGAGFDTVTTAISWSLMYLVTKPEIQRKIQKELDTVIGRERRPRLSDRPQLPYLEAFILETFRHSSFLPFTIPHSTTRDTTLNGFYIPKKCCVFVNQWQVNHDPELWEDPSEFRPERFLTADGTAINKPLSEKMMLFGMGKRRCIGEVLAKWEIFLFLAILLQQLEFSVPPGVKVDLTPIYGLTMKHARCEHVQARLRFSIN
# Cytochrome P450 3A4 = Cytochrome P450 3A4 (Homo sapiens, UniProt P08684); assay: Inhibition of human liver CYP3A4 expressed in Saccharomyces cerevisiae YY7 microsomal membranes using DBF as substrate after 10 mins by fluorescence assay; format: ADME, Microsomal Membrane
# Sequence of Cytochrome P450 3A4 (P08684 whole entry): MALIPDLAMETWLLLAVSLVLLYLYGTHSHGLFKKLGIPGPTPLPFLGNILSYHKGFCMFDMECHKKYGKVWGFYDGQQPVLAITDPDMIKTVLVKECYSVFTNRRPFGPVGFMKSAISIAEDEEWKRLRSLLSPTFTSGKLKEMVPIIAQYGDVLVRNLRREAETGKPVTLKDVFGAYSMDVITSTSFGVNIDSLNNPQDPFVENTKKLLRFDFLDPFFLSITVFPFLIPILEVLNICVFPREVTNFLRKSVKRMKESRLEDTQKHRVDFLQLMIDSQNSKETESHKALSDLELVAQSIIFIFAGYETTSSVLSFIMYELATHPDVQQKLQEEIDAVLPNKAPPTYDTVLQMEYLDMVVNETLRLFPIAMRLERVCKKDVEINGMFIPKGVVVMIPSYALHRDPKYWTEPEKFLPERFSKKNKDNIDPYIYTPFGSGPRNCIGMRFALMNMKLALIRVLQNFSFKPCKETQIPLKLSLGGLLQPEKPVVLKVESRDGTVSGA
# Cytochrome P450 2D6 = Cytochrome P450 2D6 (Homo sapiens, UniProt P10635); assay: Inhibition of human liver CYP2D6 expressed in Saccharomyces cerevisiae YY7 microsomal membranes using EOMCC as substrate after 10 mins by fluorescence assay; format: ADME, Microsomal Membrane; outline: as §1
# Sequence of Cytochrome P450 2D6 (P10635 whole entry): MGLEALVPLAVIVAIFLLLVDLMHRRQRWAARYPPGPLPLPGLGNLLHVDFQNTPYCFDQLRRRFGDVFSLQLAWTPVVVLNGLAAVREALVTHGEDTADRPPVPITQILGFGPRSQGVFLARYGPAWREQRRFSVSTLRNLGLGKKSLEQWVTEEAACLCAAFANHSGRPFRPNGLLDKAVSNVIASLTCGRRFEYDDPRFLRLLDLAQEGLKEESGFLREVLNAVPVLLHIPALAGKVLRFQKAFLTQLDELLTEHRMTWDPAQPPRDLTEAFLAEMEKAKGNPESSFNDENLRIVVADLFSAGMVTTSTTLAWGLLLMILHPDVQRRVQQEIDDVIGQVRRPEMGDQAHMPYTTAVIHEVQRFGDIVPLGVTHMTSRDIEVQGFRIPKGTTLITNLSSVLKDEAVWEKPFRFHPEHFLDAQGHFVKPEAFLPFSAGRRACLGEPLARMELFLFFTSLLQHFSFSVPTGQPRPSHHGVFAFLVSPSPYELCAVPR
# Cytochrome P450 2C9 = Cytochrome P450 2C9 (Homo sapiens, UniProt P11712); assay: Inhibition of human liver CYP2C9 expressed in Saccharomyces cerevisiae YY7 microsomal membranes using DBF as substrate after 10 mins by fluorescence assay; format: ADME, Microsomal Membrane
# Sequence of Cytochrome P450 2C9 (P11712 whole entry): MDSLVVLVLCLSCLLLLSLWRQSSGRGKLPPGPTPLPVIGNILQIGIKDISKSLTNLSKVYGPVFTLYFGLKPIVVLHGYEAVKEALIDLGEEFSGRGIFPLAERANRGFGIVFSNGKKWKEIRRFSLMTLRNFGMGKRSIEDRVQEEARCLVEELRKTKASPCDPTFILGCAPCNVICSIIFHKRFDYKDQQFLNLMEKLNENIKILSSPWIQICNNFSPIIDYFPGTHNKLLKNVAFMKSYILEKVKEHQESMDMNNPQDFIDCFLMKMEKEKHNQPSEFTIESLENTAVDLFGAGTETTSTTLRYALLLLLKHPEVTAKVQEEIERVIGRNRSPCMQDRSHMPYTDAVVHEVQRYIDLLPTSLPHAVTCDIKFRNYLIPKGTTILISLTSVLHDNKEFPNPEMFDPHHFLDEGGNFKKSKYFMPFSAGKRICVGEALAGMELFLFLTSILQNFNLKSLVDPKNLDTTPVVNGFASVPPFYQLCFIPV
# Cytochrome P450 2C19 = Cytochrome P450 2C19 (Homo sapiens, UniProt P33261); assay: Inhibition of human liver CYP2C19 expressed in Saccharomyces cerevisiae YY7 microsomal membranes using DBF as substrate after 10 mins by fluorescence assay; format: ADME, Microsomal Membrane
# Sequence of Cytochrome P450 2C19 (P33261 whole entry): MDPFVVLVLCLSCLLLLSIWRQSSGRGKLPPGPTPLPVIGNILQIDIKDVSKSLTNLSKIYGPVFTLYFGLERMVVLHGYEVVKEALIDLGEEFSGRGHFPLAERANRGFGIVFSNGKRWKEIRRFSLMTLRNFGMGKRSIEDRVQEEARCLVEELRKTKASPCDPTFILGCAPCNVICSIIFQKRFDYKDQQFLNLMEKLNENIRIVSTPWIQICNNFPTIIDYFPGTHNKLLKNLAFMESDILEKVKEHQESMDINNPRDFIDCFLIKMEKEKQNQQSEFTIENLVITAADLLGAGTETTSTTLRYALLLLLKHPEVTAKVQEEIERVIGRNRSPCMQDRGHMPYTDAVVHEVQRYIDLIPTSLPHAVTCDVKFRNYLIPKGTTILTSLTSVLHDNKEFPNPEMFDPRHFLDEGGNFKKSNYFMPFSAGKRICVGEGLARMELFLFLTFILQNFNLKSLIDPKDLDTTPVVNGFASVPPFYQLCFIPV
# Cytochrome P450 1B1 [2] = target: T1, Cytochrome P450 1B1; assay: Inhibition of human liver CYP1B1 expressed in Saccharomyces cerevisiae YY7 microsomal membranes at 5 to 10 uM using 7-ethoxyresorufin as substrate after 10 mins by fluorescence assay
# Outline: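 Single-concentration screen on CYP1B1 yeast microsomes at 5 µM (10 µM per methods), with 7-ER under the regenerating-system endpoint format: 10 min at 37 °C. Percentage inhibition versus a DMSO control; each compound tested twice.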
SMILES,pIC50 (Cytochrome P450 1B1 [1]),pIC50 (Cytochrome P450 1A1),pIC50 (Cytochrome P450 1A2),pIC50 (Cytochrome P450 3A4),pIC50 (Cytochrome P450 2D6),pIC50 (Cytochrome P450 2C9),pIC50 (Cytochrome P450 2C19),inhibition (INH) (Cytochrome P450 1B1 [2])
O=C(/C=C/c1ccc2c(c1)OCO2)c1cccnc1,7.54,5.82,5.82,4.92,4.85,< 4.70,< 4.70,Active
O=C(/C=C/c1cccc(O)c1)c1cccnc1,6.33,4.60,5.54,–,–,–,–,Active
COc1ccc(C(=O)/C=C/c2cccnc2)cc1OC,6.75,5.51,6.15,–,–,–,–,Active
COc1ccc(/C=C/C(=O)c2cccnc2)c(OC)c1OC,7.51,6.53,6.77,4.93,5.06,< 4.70,< 4.70,Active
O=C(/C=C/c1cccnc1)c1ccc2ccccc2c1,7.82,6.46,6.20,4.55,5.36,< 4.70,< 4.70,Active
COc1ccc(/C=C/C(=O)c2cccnc2)cc1OC,7.72,5.85,6.59,4.28,5.96,< 4.70,< 4.70,Active
O=C(/C=C/c1cccnc1)c1cccc(Cl)c1,7.23,5.47,6.62,4.90,4.97,< 4.70,< 4.70,Active
O=C(/C=C/c1ccc(Cl)c(Cl)c1)c1cccnc1,7.02,5.70,6.20,4.82,4.99,< 4.70,< 4.70,Active
O=C(/C=C/c1cccnc1)c1ccc2ccc3cccc4ccc1c2c34,6.79,5.66,5.68,–,–,–,–,Active
O=C(/C=C/c1cccnc1)c1cccc2ccccc12,7.64,6.02,6.67,5.22,5.89,< 4.70,< 4.70,Active
COc1ccccc1/C=C/C(=O)c1cccnc1,7.82,5.33,6.66,5.82,5.76,< 4.70,< 4.70,Active
COc1ccc(C(=O)/C=C/c2cccnc2)cc1,6.28,5.44,5.62,–,–,–,–,Active
COc1cc(/C=C/C(=O)c2cccnc2)cc(OC)c1OC,6.46,6.54,6.29,–,–,–,–,Active
O=C(/C=C/c1cccnc1)c1ccc2ccc3ccccc3c2c1,7.32,6.91,6.00,4.59,4.92,< 4.70,< 4.70,Active
O=C(/C=C/c1ccncc1)c1ccc2ccccc2c1,6.73,6.04,6.52,–,–,–,–,Active
O=C(/C=C/c1cccnc1)c1cccc(Br)c1,7.19,5.59,6.79,4.85,5.10,< 4.70,< 4.70,Active
O=C(/C=C/c1ccccc1)c1cccnc1,7.11,4.50,5.33,4.95,5.09,< 4.70,< 4.70,Active
COc1ccc(/C=C/C(=O)c2cccnc2)cc1O,6.95,5.59,5.77,–,–,–,–,Active
COc1cc(OC)cc(C(=O)/C=C/c2cccnc2)c1,6.97,6.06,6.51,–,–,–,–,Active
COc1cccc(C(=O)/C=C/c2cccnc2)c1,6.89,5.46,6.32,–,–,–,–,Active
O=C(/C=C/c1ccc(F)c(F)c1)c1cccnc1,6.92,4.93,6.07,–,–,–,–,Active
O=C(/C=C/c1cccnc1)c1cc2ccccc2c2ccccc12,6.88,7.24,6.17,–,–,–,–,Active
COc1cccc(/C=C/C(=O)c2cccnc2)c1,7.49,4.98,6.12,5.89,6.00,< 4.70,< 4.70,Active
O=C(/C=C/c1cccnc1)c1ccc(-c2ccccc2)cc1,6.72,4.77,5.64,–,–,–,–,Active
COc1ccc(C(=O)/C=C/c2cccnc2)c(OC)c1,7.03,5.82,6.36,4.96,5.11,< 4.70,< 4.70,Active
COc1ccc(C(=O)/C=C/c2cccnc2)c(OC)c1OC,6.86,5.28,6.75,–,–,–,–,Active
